The values that follow come from ChEMBL document CHEMBL4387777, “Bis(benzoyl) phosphate inactivators of beta-lactamase C from Mtb” (Bioorg Med Chem Lett, 2019).

Data set [1] deals with Mycobacterium tuberculosis. Nature of the data set: Time-dependent inhibition of Mycobacterium tuberculosis BlaC expressed in Escherichia coli assessed as inactivation rate constant using nitrocefin as substrate.
Data set [2] has as its system Mycobacterium tuberculosis. The data set is described as follows: Inhibition of Mycobacterium tuberculosis BlaC expressed in Escherichia coli at 100 uM using nitrocefin as substrate measured at 2 mins interval for 10 mins relative to control. The method, boiled down:
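Purified BlaC was screened against each compound at a single concentration of 100 µM, and percent inhibition was read. Each % inhibition value comes from n ≥ 4 determinations and is reported with its standard deviation.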

Data set [3] in a line: Stability of the compound in pH 7.4 PIPES buffer assessed as compound hydrolysis at 5 to 10 mg by 31p-NMR analysis. Format: physicochemical.

For `COc1ccc(C(=O)OP(=O)(O)OC(=O)c2ccc(OC)cc2)cc1`, the K in data set [1] came to 0.212 min⁻¹. Also, in data set [2], the inhibition stood at 65.5%. Also, in data set [3], the Stability entry was “Stable”.
`N#Cc1ccc(C(=O)OP(=O)(O)OC(=O)c2ccc(C#N)cc2)cc1`: the Stability entry in data set [3] is “Unstable”.
`O=C(OP(=O)(O)OC(=O)c1ccc(F)cc1)c1ccc(F)cc1`: the K in data set [1] came out at 0.45 min⁻¹. This molecule came in with an inhibition in data set [2] of 84.3%. Besides, in data set [3], the Stability result is recorded as “Stable”.
For the molecule `Cc1ccc(C(=O)OP(=O)(O)OC(=O)c2ccc(C)cc2)cc1`, the inhibition in data set [2] turned out to be 41.2%. Also, in data set [3], the Stability result was “Stable”.
In the same order, the values of `O=C(OP(=O)(O)OC(=O)c1ccc(-c2ccccc2)cc1)c1ccc(-c2ccccc2)cc1` are 0% and “Stable”.
For the molecule `O=C(OP(=O)(O)OC(=O)c1ccc([N+](=O)[O-])cc1)c1ccc([N+](=O)[O-])cc1`, the Stability result in data set [3] is given as “Unstable”.
Molecule `O=C(OP(=O)(O)OC(=O)c1ccc(Cl)cc1)c1ccc(Cl)cc1` showed an inhibition in data set [2] of 24.8%. Also, the Stability entry in data set [3] is on record as “Stable”.
The matching figures for `O=C(OP(=O)(O)OC(=O)c1ccc(C(F)(F)F)cc1)c1ccc(C(F)(F)F)cc1`: 42.5% and “Stable”.
The matching figures for `O=C(OP(=O)(O)OC(=O)c1ccc(Cl)c(Cl)c1)c1ccc(Cl)c(Cl)c1`: 20.2% and “Stable”.
For the molecule `O=C(OP(=O)(O)OC(=O)c1ccccc1)c1ccccc1`, the K in data set [1] was 0.324 min⁻¹. In addition, the inhibition in data set [2] amounted to 52.3%. The Stability result in data set [3] is on record as “Stable”.

What is called inhibition is the percentage by which the read-out fell short of the control. A higher inhibition goes with a strong effect.
